The results in this text go back to ChEMBL document CHEMBL1131485, “Novel potent and selective central 5-HT3 receptor ligands provided with different intrinsic efficacy. 1. Mapping the central 5-HT3 receptor binding site by arylpiperazine derivatives” (J Med Chem, 1998).

Test [1] has as its target T1, Serotonin 3 (5-HT3) receptor (Rattus norvegicus, UniProt P35563+Q9JJ16).
T1 sequence (P35563 whole entry): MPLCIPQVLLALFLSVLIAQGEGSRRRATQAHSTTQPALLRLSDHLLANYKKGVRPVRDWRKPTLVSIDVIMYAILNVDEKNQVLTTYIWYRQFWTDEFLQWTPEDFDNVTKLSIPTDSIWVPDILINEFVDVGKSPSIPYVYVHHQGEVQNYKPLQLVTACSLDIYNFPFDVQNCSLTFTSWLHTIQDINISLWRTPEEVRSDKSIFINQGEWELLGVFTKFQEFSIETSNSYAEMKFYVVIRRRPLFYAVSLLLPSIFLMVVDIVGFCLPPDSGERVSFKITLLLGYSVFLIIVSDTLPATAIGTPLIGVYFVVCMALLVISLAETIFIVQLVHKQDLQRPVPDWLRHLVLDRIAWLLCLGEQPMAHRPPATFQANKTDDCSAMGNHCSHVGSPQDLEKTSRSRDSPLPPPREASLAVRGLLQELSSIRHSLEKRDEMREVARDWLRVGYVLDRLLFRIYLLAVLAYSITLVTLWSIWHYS
T1 sequence (Q9JJ16 whole entry): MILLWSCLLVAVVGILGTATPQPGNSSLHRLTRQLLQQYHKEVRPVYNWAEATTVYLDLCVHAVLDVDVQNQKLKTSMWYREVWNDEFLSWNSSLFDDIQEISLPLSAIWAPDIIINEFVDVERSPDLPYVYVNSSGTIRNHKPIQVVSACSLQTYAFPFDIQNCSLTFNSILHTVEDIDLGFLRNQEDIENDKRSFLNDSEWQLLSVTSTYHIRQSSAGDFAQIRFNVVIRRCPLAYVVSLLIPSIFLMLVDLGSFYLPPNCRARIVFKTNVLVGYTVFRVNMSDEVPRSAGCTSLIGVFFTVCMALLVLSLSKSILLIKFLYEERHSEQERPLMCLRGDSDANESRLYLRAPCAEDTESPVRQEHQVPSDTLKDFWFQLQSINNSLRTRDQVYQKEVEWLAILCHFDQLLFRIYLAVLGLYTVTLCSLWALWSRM
The test is described as follows: Binding affinity at 5-hydroxytryptamine 3 receptor in rat cortical membrane by [3H]graniestron displacement. Type of test: cell membranes. Summed up: (§1)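 Cortex and hippocampus of male Wistar rats homogenized in 50 mM Hepes pH 7.4 and assayed in 50 mM Hepes HCl pH 7.4. Filtered on GF/B presoaked in 0.1% polyethylenimine. Ki by Cheng-Prusoff from IC50. Mean ± SEM of three.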

Test [2] has as its target T1, Serotonin 3 (5-HT3) receptor. The test is described as follows: Ability to displace [3H]granisetron specifically bound to 5-hydroxytryptamine 3 receptor in rat cortical membrane. In kind it is cell membranes. The gist of the method: as §1
The target in test [3] is Sodium-dependent serotonin transporter (Rattus norvegicus, UniProt P31652). The test is described as follows: Ability to displace [3H]paroxetine bound to Serotonin transporter receptor in rat forebrain. Summed up:
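Rat forebrain membranes (male Wistar), stored at -80 °C, in 50 mM Tris HCl pH 7.4. Nonspecific binding with 1 μM 6-nitroquipazine. Filtered on GF/B presoaked in 0.5% polyethylenimine. Ki from IC50 via Cheng-Prusoff. Mean ± SEM of three.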

For test [4], the target named is T2, 5-hydroxytryptamine receptor 2C (Rattus norvegicus, UniProt P08909).
T2 sequence (P08909 whole entry): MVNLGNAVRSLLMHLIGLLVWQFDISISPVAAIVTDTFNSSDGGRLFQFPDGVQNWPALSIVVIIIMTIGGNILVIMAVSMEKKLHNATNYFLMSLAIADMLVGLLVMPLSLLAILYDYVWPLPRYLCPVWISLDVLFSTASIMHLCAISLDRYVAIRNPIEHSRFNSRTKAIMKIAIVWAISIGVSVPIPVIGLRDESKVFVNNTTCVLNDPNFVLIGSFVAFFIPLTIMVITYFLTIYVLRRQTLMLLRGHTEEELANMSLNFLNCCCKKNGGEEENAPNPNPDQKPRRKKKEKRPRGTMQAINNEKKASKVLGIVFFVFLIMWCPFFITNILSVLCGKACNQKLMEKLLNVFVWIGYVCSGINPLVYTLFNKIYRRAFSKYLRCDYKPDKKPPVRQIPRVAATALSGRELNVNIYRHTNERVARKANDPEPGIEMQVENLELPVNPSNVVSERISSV
The test is described as follows: Ability to displace [3H]mesulergine bound to 5-hydroxytryptamine 2C receptor in rat cortex. In kind it is tissue-based. The gist of the method: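 Cortical membranes from male Wistar rats in 50 mM Tris HCl pH 7.7 with 10 μM pargyline, 4 mM CaCl2 and 0.1% ascorbic acid. Nonspecific binding with 1 μM mianserine. Filtration assay. Ki from IC50 via Cheng-Prusoff. Mean ± SEM, n=3.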

Test [5] deals with 5-hydroxytryptamine receptor 1B (Rattus norvegicus, UniProt P28564). The test is described as follows: Ability to displace [3H]5-HT bound to 5-hydroxytryptamine 1B receptor in rat striatum. Type of test: tissue-based. Summed up:
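Striatal membranes from male Wistar rats in 50 mM Tris HCl pH 7.7 with 10 μM pargyline, 4 mM CaCl2 and 0.1% ascorbic acid. Filtration and scintillation counting. Ki from IC50 via Cheng-Prusoff. Mean ± SEM, n=3.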

Test [6] concerns the target T3, 5-hydroxytryptamine receptor 1A (Rattus norvegicus, UniProt P19327).
T3 sequence (P19327 whole entry): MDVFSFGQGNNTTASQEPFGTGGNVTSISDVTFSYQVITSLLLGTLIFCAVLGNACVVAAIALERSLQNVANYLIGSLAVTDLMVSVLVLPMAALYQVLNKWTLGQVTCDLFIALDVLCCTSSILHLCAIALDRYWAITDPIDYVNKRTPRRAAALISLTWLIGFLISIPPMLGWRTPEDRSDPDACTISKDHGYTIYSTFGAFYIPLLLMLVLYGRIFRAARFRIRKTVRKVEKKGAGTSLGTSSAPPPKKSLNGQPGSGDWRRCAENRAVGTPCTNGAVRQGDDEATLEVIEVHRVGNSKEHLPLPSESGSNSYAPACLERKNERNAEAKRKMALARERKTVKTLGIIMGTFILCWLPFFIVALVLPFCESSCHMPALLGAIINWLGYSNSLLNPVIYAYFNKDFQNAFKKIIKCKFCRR
The test is described as follows: Ability to displace [3H]- -OH-DPAT bound to 5-hydroxytryptamine 1A receptor in rat hippocampus. In kind it is tissue-based. Summed up: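 Male Wistar rat hippocampal membranes in 50 mM Tris HCl pH 7.4. Stopped by GF/B filtration, counted by scintillation. IC50 from competition curves, converted to Ki by Cheng-Prusoff. Mean ± SEM of three determinations.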

Test [7] addresses 5-hydroxytryptamine receptor 2A (Rattus norvegicus, UniProt P14842). Briefly: Ability to displace [3H]ketanserin bound to 5-hydroxytryptamine 2A receptor in rat pre-frontal cortex. In kind it is tissue-based. The gist of the method: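 Rat prefrontal cortex membranes (male Wistar) in 50 mM Tris HCl pH 7.7. […] Nonspecific binding with 3 μM ketanserin. Filtered and counted by scintillation. IC50 converted to Ki via Cheng-Prusoff. Mean ± SEM of three determinations.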

In general, Ki refers to the equilibrium dissociation constant of an inhibitor or competing ligand from its target. Lower therefore signals a stronger hold on the target.

Chain of Sodium-dependent serotonin transporter (P31652 whole entry): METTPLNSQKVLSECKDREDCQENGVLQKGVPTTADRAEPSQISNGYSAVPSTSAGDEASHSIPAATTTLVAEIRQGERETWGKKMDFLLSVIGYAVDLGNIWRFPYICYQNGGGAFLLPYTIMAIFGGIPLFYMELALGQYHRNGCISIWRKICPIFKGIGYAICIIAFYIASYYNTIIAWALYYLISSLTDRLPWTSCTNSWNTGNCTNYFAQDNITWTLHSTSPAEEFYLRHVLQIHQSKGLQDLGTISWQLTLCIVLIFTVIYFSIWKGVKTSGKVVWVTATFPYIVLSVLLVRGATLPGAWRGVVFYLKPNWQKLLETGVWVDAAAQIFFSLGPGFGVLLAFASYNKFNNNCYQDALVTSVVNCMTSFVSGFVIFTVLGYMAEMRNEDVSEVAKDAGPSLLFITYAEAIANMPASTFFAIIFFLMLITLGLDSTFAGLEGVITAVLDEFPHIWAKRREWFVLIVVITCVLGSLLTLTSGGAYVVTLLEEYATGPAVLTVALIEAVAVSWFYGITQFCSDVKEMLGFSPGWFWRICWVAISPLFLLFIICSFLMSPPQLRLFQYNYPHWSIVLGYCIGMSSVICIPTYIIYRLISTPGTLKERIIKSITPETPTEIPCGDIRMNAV
Chain of 5-hydroxytryptamine receptor 1B (P28564 whole entry): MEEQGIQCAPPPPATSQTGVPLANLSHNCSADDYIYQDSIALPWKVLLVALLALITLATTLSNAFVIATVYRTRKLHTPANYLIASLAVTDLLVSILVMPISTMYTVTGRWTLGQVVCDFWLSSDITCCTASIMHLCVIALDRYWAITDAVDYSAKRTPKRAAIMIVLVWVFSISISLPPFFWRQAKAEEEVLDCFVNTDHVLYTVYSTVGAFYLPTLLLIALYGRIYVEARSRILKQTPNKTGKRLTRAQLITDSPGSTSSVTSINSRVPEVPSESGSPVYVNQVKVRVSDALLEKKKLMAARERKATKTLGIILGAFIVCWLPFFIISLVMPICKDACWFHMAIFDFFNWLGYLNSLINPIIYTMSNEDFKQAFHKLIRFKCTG
Chain of 5-hydroxytryptamine receptor 2A (P14842 whole entry): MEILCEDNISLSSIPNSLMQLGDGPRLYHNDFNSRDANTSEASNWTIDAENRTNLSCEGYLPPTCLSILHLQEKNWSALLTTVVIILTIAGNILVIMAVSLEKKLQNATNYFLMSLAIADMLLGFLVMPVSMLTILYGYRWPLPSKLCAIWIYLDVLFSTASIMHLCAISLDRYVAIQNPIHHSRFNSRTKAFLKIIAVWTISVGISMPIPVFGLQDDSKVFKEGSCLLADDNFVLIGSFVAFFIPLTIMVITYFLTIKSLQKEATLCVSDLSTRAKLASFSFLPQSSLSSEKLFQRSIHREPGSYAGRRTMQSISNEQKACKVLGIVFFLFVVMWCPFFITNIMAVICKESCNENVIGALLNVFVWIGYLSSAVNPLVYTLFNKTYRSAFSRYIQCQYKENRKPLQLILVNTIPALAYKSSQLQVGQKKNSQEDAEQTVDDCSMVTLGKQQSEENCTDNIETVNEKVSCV

In the case of `CN1CCN(c2cccc(C34C[C@H]5C[C@@H](C3)C[C@@H](C4)C5)n2)CC1`, in test [1], the “Log Ki” value is < -6.26. Moreover, in test [2], the Ki was > 550 nM.

As for `c1ccc(CN2CCN(c3nc4ccccc4c4c3CCCC4)CC2)cc1`, the affinity in test [2], expressed as Ki, was 11 nM.

In the case of `CN1CCN(c2ccc3c(n2)C2CCCCC2CC3)CC1` (stereo not given), the Ki in test [1] is 661 nM; in test [2], 660 nM.

For the compound `CN1CCN(c2nc3c(c4c2CCCC4)CCCC3)CC1`, the Ki in test [1] and in test [2] was 110 nM throughout.

`C[N+]1(C)CCN(c2nc3ccccc3c3c2CCCC3)CC1` had a Ki in test [2] of 13 nM.

In test [2], `CCN1CCN(c2nc3ccccc3c3c2CCCC3)CC1` displayed a Ki of 1.9 nM. This Ki lies about 6.8-fold lower than the previous one.

In the case of `CN1CCN(c2ccc3c(n2)CCc2ccccc2-3)CC1`, the Ki in test [1] is 832 nM; in test [2], 830 nM.

Turning to `c1ccc2c3c(c(N4CCOCC4)nc2c1)CCCC3`, in test [2], the Ki was > 17000 nM.

`CN1CCN(c2ccc3c(n2)-c2ccccc2CCC3)CC1`: the “Log Ki” value in test [1] is on record as < -6.26. Besides, the Ki in test [2] is > 550 nM.

Consider `CN1CCN(c2nc3ccccc3c3c2CC2CCC3C2)CC1` (stereo not given), for which the Ki in test [3] is 24000 nM; in test [4] it was 2800 nM; in test [5], 2300 nM; in test [6] it was 2400 nM; in test [1] it was 0.832 nM; in test [2], 0.83 nM. The same compound had a Ki in test [7] of 3700 nM.

On to `CN1CCN(c2ccc3ccccc3n2)CC1`, for which the Ki was 3.02 nM in test [1] and 3 nM in test [2].

In the case of `CN1CCN(c2ccc3ccc4ccccc4c3n2)CC1`, the Ki in test [1] and in test [2] was 200 nM in each case.

In the case of `CN1CCN(c2ccc3c(n2)-c2ccccc2CC3)CC1`, the Ki in test [1] and in test [2] was 200 nM each time.

Regarding `CN1CCN(c2ccc3c(n2)-c2ccccc2C3)CC1`, the Ki in test [3] was 59 nM; in test [4], 16000 nM; in test [5], 3800 nM; in test [6] it was 5700 nM; in test [1], 14.1 nM; in test [2], 14 nM. In test [7], this compound registered a Ki of 2600 nM.

For `CN1CCCN(c2nc3ccccc3c3c2CCCC3)CC1`, affinity in test [2] was put at a Ki of 4.8 nM.

For `CN1CCN(c2nc3ccccc3c3ccccc23)CC1`, the Ki in test [1] was 1.91 nM; in test [2], 1.9 nM.

Regarding `CN1CCN(c2nc3ccccc3c3c2CCCC3)CC1`, the Ki in test [3] is 12000 nM; in test [4], 4400 nM; in test [5] it was > 4000 nM; in test [6], 2800 nM; in test [1], 0.229 nM; in test [2], 0.23 nM. Further, the affinity in test [7], expressed as Ki, was 3000 nM.

As to `c1ccc2c3c(c(N4CCNCC4)nc2c1)CCCC3`, in test [2], the Ki came out at 1.7 nM.

As for `O=[N+]([O-])c1ccc2nc(N3CCNCC3)ccc2c1` [6-NITROQUIPAZINE], the values for the Ki in test [3] and in test [2] were 0.12 nM and 58 nM, respectively.

`CCCN(CCC)C1CCc2cccc(O)c2C1` (stereo not given) [8-OH-DPAT] had a Ki in test [2] of 1.2 nM.

As for `c1ccc2nc(N3CCNCC3)ccc2c1` [QUIPAZINE], the Ki in test [4] came out at 190 nM; in test [5], 310 nM.
